Substitutions are numbered along the chain they refer to.
Tests used:
Type in all cases: cell-based, rabbit
[1] = target: T1, D444C-EAAC1 (Oryctolagus cuniculus, UniProt P31597, D444C); experiment: Blockade of sodium-dependent transient currents; details: D444C; for Decay time of transient currents blocked: 10 mM compound, at −100 mV; for IC50: read-out: IC50 for substrates/blockers of charge movements, Xenopus oocytes, mean ± SEM
T1 sequence (P31597 1-524 D444C): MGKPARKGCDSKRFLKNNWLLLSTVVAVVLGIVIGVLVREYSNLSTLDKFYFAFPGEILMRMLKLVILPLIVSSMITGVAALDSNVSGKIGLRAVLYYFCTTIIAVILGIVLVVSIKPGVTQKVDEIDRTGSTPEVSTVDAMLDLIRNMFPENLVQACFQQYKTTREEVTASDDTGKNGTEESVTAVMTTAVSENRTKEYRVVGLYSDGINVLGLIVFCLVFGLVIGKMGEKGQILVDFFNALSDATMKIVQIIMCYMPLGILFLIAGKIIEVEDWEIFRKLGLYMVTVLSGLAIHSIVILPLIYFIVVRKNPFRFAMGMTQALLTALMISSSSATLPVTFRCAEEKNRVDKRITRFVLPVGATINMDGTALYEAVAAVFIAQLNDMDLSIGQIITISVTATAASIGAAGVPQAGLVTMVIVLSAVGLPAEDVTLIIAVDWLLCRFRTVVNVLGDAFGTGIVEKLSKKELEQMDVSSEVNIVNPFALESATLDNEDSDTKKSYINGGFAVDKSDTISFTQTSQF
Outline: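 Steps from −25 mV to −100…+40 mV. Transients taken as current without minus current with compound. Charge is the sum of integrals at −100 and +40 mV, normalised to 10 mM of the same compound. IC50 from a generalized Hill fit; decay from a first-order exponential; 3–10 oocytes.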

[2] = target: T2, D444C after MTSES (Oryctolagus cuniculus, UniProt P31597, D444C); experiment: Blockade of transient currents; details: for Decay time of transient currents blocked: D444C after MTSES, 10 mM compound; for IC50: read-out: IC50 for substrates/blockers of charge movements, D444C after MTSES (2 mM), Xenopus oocytes, mean ± SEM
T2 sequence (P31597 1-524 D444C): T1 sequence (P31597 1-524 D444C)
Outline: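 Oocytes were injected with cRNA for His-tagged EAAC1 D444C and held by two-electrode voltage clamp at −25 mV, stepped from −100 to +40 mV in 10-mV steps of 250 ms each, in ND96 pH 7.5. MTSES (2 mM final) was added under clamp with flow stopped, reacted 2 min, then washed out 5 min. Transients were taken as buffer minus buffer+compound (10 mM) and decay times fitted to a first-order exponential; 3–10 oocytes.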

[3] = target: T3, D444S-EAAC1 (Oryctolagus cuniculus, UniProt P31597, D444S); experiment: Blockade of sodium-dependent transient currents; details: D444S; for Decay time of transient currents blocked: 10 mM compound, at −100 mV; for IC50: read-out: IC50 for substrates/blockers of charge movements, Xenopus oocytes, mean ± SEM
T3 sequence (P31597 1-524 D444S): T1 sequence (P31597 1-524 D444C) with C444S
Outline: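 Oocytes expressing the mutant were clamped in sodium ND96 and given 250-ms pulses from −25 mV to −100…+40 mV, with and without compound; TBOA was added to a stopped bath. Isolated transients (without minus with compound) were integrated at −100 and +40 mV and summed. Charge was normalised to 10 mM of each compound and Hill-fitted; 4–6 oocytes. Decay came from an exponential fit; 3–10 oocytes.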

[4] = target: T3, D444S-EAAC1; experiment: Substrate-induced steady-state transport currents in oocytes expressing D444S; details: 2 mM for L-aspartate and succinate, other concentrations not given
[5] = target: T4, D444N mutant EAAC1 (Oryctolagus cuniculus, UniProt P31597, D444N); experiment: Blockade of transient currents; details: D444N; for IC50: read-out: IC50 for substrates/blockers of charge movements, Xenopus oocytes, mean ± SEM
T4 sequence (P31597 1-524 D444N): T1 sequence (P31597 1-524 D444C) with C444N

Row | SMILES | Decay time of transient currents blocked [1] | IC50 [1] | Decay time of transient currents blocked [2] | IC50 [2] | Decay time of transient currents blocked [3] | IC50 [3] | Induction of steady-state transport currents [4] | IC50 [5] | Inhibition of the transient currents ([5]; 10 mM succinate)
1 | N[C@@H](CC(=O)O)C(=O)O [L-Aspartate, L-aspartate] | 19.3 ± 1 ms | 12 ± 2 µM | 10.2 ± 0.4 ms | 112 ± 19 µM | 12.2 ± 0.6 ms | 130 ± 15 µM | not observed | 295 ± 45 µM | 
2 | O=C(O)CCC(=O)O [Succinate, succinate] | 15.7 ± 1.1 ms | 840 ± 70 µM | 8.7 ± 1.5 ms | 716 ± 25 µM | 9.9 ± 0.7 ms | 1340 ± 110 µM | did not induce any steady-state currents | > 10000 µM | no inhibition was observed
